Source: PubChem (The Scripps Research Institute Molecular Screening Center)
Sampled rows, rich in hits. Any-hit rate of the full collection: about 1.9%.
UHRF1 binding: UHRF1 methyl-DNA binding inhibition; actives 0.75% (n = 370,000); inhibition, % at 4.4 µM; Q96T88; UHRF1 binding to methylated oligo, TR-FRET;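 also: UHRF1 SRA domain binding a hemimethylated CpG hairpin DNA probe; 0% = median of test compound wells and 100% = reference inhibitor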
DDE Tn7 FP inh: inhibitors of Tn7 peptide binding to human fibrin DD(E) | actives 0.13% (n = 370,000) | FP displacement of FITC-Tn7 peptide from fibrin DD(E); 0% = median of compound wells per plate | AID 720508 | inhibition, % at 8.3 µM;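 active = inhibition above the mean of compounds falling within the control limits plus 3 SD of them, cut at about 14% in these data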;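 also: 0% = plate median of compound wells and 100% = 10 µM Aha-Tn7 peptide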
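Assay system: Human clot-derived fibrin DD(E) complex | Buffer or medium: Tris/NaCl/CaCl2 buffer, pH 7.8 | Repeats: One replicate per compound | Benchmarks: Aha-Tn7 high control | Measure: % inhibition scaled between sample-field median and high-control FP | Schedule: 10 min plus 3 h, room temperature | Signal: Fluorescence polarization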
TDP2 absorb: blocks human TDP2 phosphodiesterase activity | recombinant TDP2, T5PNP hydrolysis, p-nitrophenol absorbance 415 nm | O95551 | AID 720702 | actives 0.34% (n = 370,000) | inhibition, % at 12.8 µM;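 active = inhibition above the mean of all tested compounds plus 3 SD, set per campaign, cut at about 25% in these data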;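 also: 0% = DMSO with enzyme and 100% = buffer with substrate but no TDP2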
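Read-out basis: percent inhibition. System: recombinant human TDP2. Buffer or medium: Mg2+-containing Tris-HCl buffer, pH 7.5. Repeats: single replicate. Timing: reaction 2 h, 37 °C. Benchmarks: high control without enzyme, low control DMSO plus TDP2. Probe or stimulus: 5 mM T5PNP. Doses: 12.8 µM only. Measured by: epi absorbance of p-nitrophenol freed from T5PNP by hydrolysis.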
MBD2 inh: MBD2-methylated oligo binding inhibition; actives 0.31% (n = 370,000); AID 686964; inhibition, % at 4.4 µM; TR-FRET, MBD2 binding to methylated oligonucleotide; Q9UBB5; in the data active = inhibition above about 13%
Target sequence (Q9UBB5 whole entry, looked up): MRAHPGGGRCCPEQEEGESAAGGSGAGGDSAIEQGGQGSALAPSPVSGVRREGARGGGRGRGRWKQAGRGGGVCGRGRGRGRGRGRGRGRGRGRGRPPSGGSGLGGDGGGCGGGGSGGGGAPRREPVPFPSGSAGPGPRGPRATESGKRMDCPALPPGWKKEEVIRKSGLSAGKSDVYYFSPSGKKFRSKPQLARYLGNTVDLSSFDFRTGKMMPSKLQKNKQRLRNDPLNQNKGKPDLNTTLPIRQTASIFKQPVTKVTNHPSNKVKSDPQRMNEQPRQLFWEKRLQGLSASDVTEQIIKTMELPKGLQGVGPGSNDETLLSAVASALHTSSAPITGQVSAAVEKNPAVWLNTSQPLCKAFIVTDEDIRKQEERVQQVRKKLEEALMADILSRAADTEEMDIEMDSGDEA
DDE Tn6 FP inh: DD(E)-Tn6 binding inhibition, primary FP screen; inhibition, % at 8.3 µM; AID 720509; actives 0.21% (n = 370,000); Fibrin DD(E) TRITC-Tn6 fluorescence polarization displacement; P02675;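 active = inhibition above a per-campaign cutoff: mean of compounds within control limits plus 3 SD, cut at about 15% in these data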;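 also: 0% = median of all compound wells on the plate and 100% = blocking peptide control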
LEDGF integ inh: blocks HIV-1 LEDGF/p75-dependent DNA integration; TR-FRET IN-LEDGF/p75 DNA integration, Eu/Cy5; inhibition, % at 3.7 µM; actives 0.64% (n = 370,000); AID 743269;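 active = inhibition above the screen-wide mean plus 3 SD, cut at about 13% in these data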;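 also: signal is the Cy5 over europium emission ratio at 671 and 618 nm; 0% = plate median of compound wells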
UHRF1 ctr MBD2: inhibits human UHRF1 binding to methylated oligonucleotide, MBD2 counter-screen; shares compounds with MBD2 inh; TR-FRET; inhibition, % at 4.4 µM; actives 25% (n = 1,000); AID 720530;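 also: UHRF1 SRA domain binding a labeled hemimethylated CpG hairpin DNA; 0% = vehicle only and 100% = reference inhibitor with vehicle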
MBD2 confirm: MBD2-DBD methyl-DNA binding inhibition, TR-FRET confirmation. shares compounds with MBD2 inh. actives 26% (n = 1,000). inhibition, % at 4.4 µM. TR-FRET MBD2-DBD binding to methylated oligonucleotide; in the data active = inhibition above about 14%
* = called active by the depositor; . = no result given. Rule as the data show it, unless noted: active = inhibition above about 21%; inactive = the rest.

SMILES	UHRF1 binding	DDE Tn7 FP inh	TDP2 absorb	MBD2 inh	DDE Tn6 FP inh	LEDGF integ inh	UHRF1 ctr MBD2	MBD2 confirm
CC(C)C(NS(=O)(=O)c1cccc2nsnc12)C(=O)N1CCn2c1nc1ccccc12 (centres undefined)	0	1	6	14*	-2	-2	2	0
CC(C)[C@H](NC(=O)C1CCCC1)C(=O)N1CCC[C@H]1C(=O)NCc1ccccc1	0	-11	3	-7	-6	3	.	.
CCN(CC)S(=O)(=O)c1cccc(C(=O)N/N=C/c2ccc(O)c(O)c2O)c1	-8	-2	-6	3	-4	3	.	.
COC(=O)c1ccc2nc(-c3ccccc3)c(Cc3ccccc3C(F)(F)F)n2c1	2	3	1	-1	5	2	.	.
CCN(CC)CCNC(=O)c1ccc(NCN2C(=O)NC(c3ccccc3)(c3ccccc3)C2=O)cc1	-1	-5	-4	-2	5	-1	.	.
COc1cc(N/C(=C\C(=O)c2ccccc2)c2ccccc2)ccc1Cl	2	4	-7	0	1	0	.	.
CC(=O)Nc1sc2c(c1-c1nc3ccccc3s1)CN(C(C)C)C2	-5	6	0	14*	-7	0	11	29*
CC(=O)Nc1sc2c(c1-c1nc3ccccc3s1)CCN(C)C2	1	7	0	28*	-2	2	15	42*
C=C(C)C(=O)Nc1cccc(C2=NOC3(C2)C[C@H](C(N)=O)N(C(=O)c2ccccc2C(=O)c2ccccc2)C3)c1 (some centres undefined)	80*	-9	-6	31*	-2	12	67*	42*
Cc1ccc(NC(=O)NNC(=O)CCn2nc(C)c([N+](=O)[O-])c2C)cc1C	-3	6	-4	-3	12	1	.	.
COCCN1C(=O)C2=C(C1=O)C1N(C)c3ccccc3[C@@]13C[C@@H](CO)N(S(=O)(=O)c1ccc(OC)cc1)C3=N2 (some centres undefined)	-2	0	3	1	3	-2	.	.
Cc1ccc(OCC(=O)NNC(=O)C2CCCO2)c(C)c1 (centres undefined)	3	2	5	18*	-7	-1	8	1
O=C(O)CCc1ccc(-c2cccs2)n1CC(=O)Nc1ccccc1C(F)(F)F	1	3	-26	28*	2	1	0	4
O=c1[nH][nH]c2c1C(c1ccc(F)cc1)OC(CCc1ccccc1)C2 (centres undefined)	-8	3	1	-5	-2	4	.	.
CN(C)/C=N/S(=O)(=O)c1cccn1-c1ncc(C(F)(F)F)cc1Cl	-1	-4	7	-6	2	0	.	.
CC(C(=O)N(C)C1CCS(=O)(=O)C1)N1C(=O)/C(=C/c2ccc(F)cc2)SC1=S (centres undefined)	-1	-5	-8	-9	-3	4	.	.
CCCCSCc1[nH]c(=O)[nH]c1C(=O)CCCCC(=O)OCC	1	0	6	0	-5	10	.	.
CC(C(=O)Nc1cccnc1)C1Sc2ccccc2NC1=O (centres undefined)	-1	-4	6	78*	1	-2	3	0
CC1CCCN(C(=O)COC(=O)Cc2ccc(Cl)cc2)C1 (centres undefined)	0	-2	8	-3	-3	4	.	.
CCCCCC(=O)Nc1cc(S(=O)(=O)O)cc2cc(S(=O)(=O)O)cc(O)c12	99*	-8	-2	97*	-2	91*	103*	113*
NC(=O)c1ncn([C@@H]2O[C@H](C(=O)Nc3ccc(C(=O)N4CCCCC4)cc3)[C@@H](O)[C@H]2O)n1	2	0	-1	9	-2	1	.	.
CS(=O)(=O)Cc1cc(N2CCCC2)nc(-c2ccccc2)n1	-1	-3	-2	20*	-2	0	6	3
COC(=O)c1cc(-c2cccc([N+](=O)[O-])c2)c2c(=O)[nH]c(=O)n(C)c2n1	23*	0	-6	14*	-4	2	8	3
CC(=O)Nc1ccccc1OCC(=O)c1cc(C)n(Cc2cccs2)c1C	-1	3	8	1	0	-4	.	.
COc1cc2c(cc1OC)CSC1C(=O)N(C)C(SC2)C(=O)N1C	-5	2	4	-12	-3	-1	.	.
SMILES	UHRF1 binding	DDE Tn7 FP inh	TDP2 absorb	MBD2 inh	DDE Tn6 FP inh	LEDGF integ inh	UHRF1 ctr MBD2	MBD2 confirm
O=C1CC(NS(=O)(=O)c2cccnc2)CN1c1ccccc1 (centres undefined)	-1	-6	3	0	5	-2	.	.
COCc1[nH]nc2c1C(c1ccc(C)cc1)N(c1ccc(OC)cc1)C2=O (centres undefined)	-4	0	4	3	3	-1	.	.
S=C(NCc1ccccc1)NC1CCSc2ccccc21 (centres undefined)	24*	9	-2	7	1	7	.	.
O=C(NNC(=O)c1ccccc1F)c1cccc(-n2cccc2)c1	46*	-2	0	24*	7	7	46*	34*
O=C(C1CC1)n1ccc2ccc(-c3ccc4ccn(Cc5ccccc5)c4c3)cc21	1	0	-1	5	-3	-2	.	.
Cc1ccccc1NC(=O)Cc1nc(COC(=O)CC(C)c2ccccc2)cs1 (centres undefined)	1	-6	6	20*	0	-1	2	5
CC(=O)Nc1ccccc1-c1ccc(C)o1	-2	-3	8	19*	6	1	8	2
CC(=O)c1ccccc1NC(=O)COC(=O)C1CCCN1S(=O)(=O)c1ccccc1F (centres undefined)	1	-2	13	15*	-4	5	8	3
CCOC(=O)c1cc(-c2ccc(N3CCOCC3)cc2)nn1-c1ccccc1C(=O)O	20	0	-1	23*	1	0	27*	27*
C[N+](=O)C1C(=O)Nc2ccccc21 (centres undefined)	-3	7	7	101*	-4	-1	3	-3
